Assays:
[1] = system: Mycobacterium tuberculosis; experiment: Antimycobacterial activity against Mycobacterium tuberculosis H37Rv infected Swiss mouse assessed as reduction of bacterial count in spleen at 75 mg/kg 5 times weekly for 4 weeks; format: functional
In short: (§1)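 Nonestablished infection model in mice. Oral dosing began the day after inoculation, given 5 times per week for 4 weeks; one 12.5 mg/kg group was dosed once weekly. Mice were killed on day 28 and lung and spleen CFU counted, with untreated controls taken at day 1. Means ± SD; pairwise comparisons by Bonferroni's method.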

[2] = system: Mycobacterium tuberculosis; experiment: Antimycobacterial activity against Mycobacterium tuberculosis H37Rv infected Swiss mouse assessed as reduction of bacterial count in lungs at 75 mg/kg 5 times weekly for 4 weeks; format: functional; in short: as §1
[3] = system: Mycobacterium tuberculosis; experiment: Antimycobacterial activity against Mycobacterium tuberculosis H37Rv infected Swiss mouse assessed as spleen weight at 50 mg/kg 5 times weekly for 4 weeks; format: functional
[4] = system: Mycobacterium tuberculosis; experiment: Antimycobacterial activity against Mycobacterium tuberculosis H37Rv infected Swiss mouse assessed as reduction of bacterial count in spleen at 100 mg/kg 5 times weekly for 4 weeks; format: functional; in short: as §1
[5] = system: Mycobacterium tuberculosis; experiment: Antimycobacterial activity against Mycobacterium tuberculosis H37Rv infected Swiss mouse assessed as reduction of bacterial count in lungs at 50 mg/kg 5 times weekly for 4 weeks; format: functional; in short: as §1
[6] = system: Mycobacterium tuberculosis; experiment: Antimycobacterial activity against Mycobacterium tuberculosis H37Rv infected Swiss mouse assessed as spleen weight at 100 mg/kg 5 times weekly for 4 weeks; format: functional
[7] = system: Mycobacterium tuberculosis; experiment: Antimycobacterial activity against Mycobacterium tuberculosis H37Rv infected Swiss mouse assessed as reduction of bacterial count in spleen at 50 mg/kg 5 times weekly for 4 weeks; format: functional; in short: as §1
[8] = system: Mycobacterium tuberculosis; experiment: Antimycobacterial activity against Mycobacterium tuberculosis H37Rv infected Swiss mouse assessed as reduction of bacterial count in lungs at 100 mg/kg 5 times weekly for 4 weeks; format: functional; in short: as §1
[9] = system: Mycobacterium tuberculosis; experiment: Antimycobacterial activity against Mycobacterium tuberculosis H37Rv infected Swiss mouse assessed as spleen weight at 75 mg/kg 5 times weekly for 4 weeks; format: functional
Mus musculus [10] = experiment: Toxicity in Mycobacterium tuberculosis H37Rv infected Swiss mouse at 75 mg/kg 5 times weekly for 4 weeks; format: organism-based; parameters: dose 75 mg/kg; conditions: in vivo, 672 h
Mus musculus [11] = experiment: Toxicity in Mycobacterium tuberculosis H37Rv infected Swiss mouse at 100 mg/kg 5 times weekly for 4 weeks; format: organism-based; parameters: dose 100 mg/kg; conditions: in vivo, 672 h
Mus musculus [12] = experiment: Toxicity in Mycobacterium tuberculosis H37Rv infected Swiss mouse at 25 mg/kg 5 times weekly for 4 weeks; format: organism-based; parameters: dose 25 mg/kg; conditions: in vivo, 672 h
Mus musculus [13] = experiment: Toxicity in Mycobacterium tuberculosis H37Rv infected Swiss mouse at 12.5 mg/kg 5 times weekly for 4 weeks; format: organism-based; parameters: dose 12.5 mg/kg; conditions: in vivo, 672 h
Mus musculus [14] = experiment: Toxicity in Mycobacterium tuberculosis H37Rv infected Swiss mouse at 50 mg/kg 5 times weekly for 4 weeks; format: organism-based; parameters: dose 50 mg/kg; conditions: in vivo, 672 h
[15] = system: Mycobacterium tuberculosis; experiment: Antimycobacterial activity against Mycobacterium tuberculosis H37Rv infected Swiss mouse assessed as reduction of bacterial count in spleen at 25 mg/kg 5 times weekly for 4 weeks; format: functional; in short: as §1
[16] = system: Mycobacterium tuberculosis; experiment: Antimycobacterial activity against Mycobacterium tuberculosis H37Rv infected Swiss mouse assessed as reduction of bacterial count in lungs at 25 mg/kg 5 times weekly for 4 weeks; format: functional; in short: as §1
[17] = system: Mycobacterium tuberculosis; experiment: Antimycobacterial activity against Mycobacterium tuberculosis H37Rv infected Swiss mouse assessed as spleen weight at 25 mg/kg 5 times weekly for 4 weeks; format: functional
[18] = system: Mycobacterium tuberculosis; experiment: Antimycobacterial activity against Mycobacterium tuberculosis H37Rv infected Swiss mouse assessed as spleen weight at 10 mg/kg after 12 days of infection weekly 5 times for 8 weeks; format: functional
[19] = system: Mycobacterium tuberculosis; experiment: Antimycobacterial activity against Mycobacterium tuberculosis H37Rv infected Swiss mouse assessed as reduction of bacterial count in lungs at 10 mg/kg after 12 days of infection weekly 5 times for 8 weeks; format: functional
In short: (§2)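 Established infection model in mice. Treatment started 12 to 14 days after inoculation, given 5 times per week. Mice were killed on day 12 just before treatment, on day 42 (1 month of therapy) and on day 70 (2 months), and lung CFU counted. Means ± SD; pairwise comparisons by Bonferroni's method.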

[20] = system: Mycobacterium tuberculosis; experiment: Antimycobacterial activity against Mycobacterium tuberculosis H37Rv infected Swiss mouse assessed as reduction of bacterial count in spleen at 10 mg/kg after 12 days infection weekly 5 times for 1 month; format: functional
[21] = system: Mycobacterium tuberculosis; experiment: Antimycobacterial activity against Mycobacterium tuberculosis H37Rv infected Swiss mouse assessed as reduction of bacterial count in lungs at 10 mg/kg after 12 days infection weekly 5 times for 1 month; format: functional; in short: as §2
Plasma = experiment: Drug level in human plasma; format: ADME, cell-free
[22] = system: Mycobacterium tuberculosis; experiment: Antimycobacterial activity against Mycobacterium tuberculosis H37Rv infected Swiss mouse assessed as spleen weight at 10 mg/kg after 12 days infection weekly 5 times for 1 month; format: functional

Compound	log10cfu [1]	log10cfu [2]	Activity [3] [mg]	log10cfu [4]	log10cfu [5]	Activity [6] [mg]	log10cfu [7]	log10cfu [8]	Activity [9] [mg]	also measured
COc1nc2ccc(Br)cc2cc1[C@@H](c1ccccc1)[C@@](O)(CCN(C)C)c1cccc(F)c1	4.04	4.32	278	3.63	5.2	206	4.68	3.63	197	
COc1nc2ccc(Br)cc2cc1[C@@H](c1ccccc1)[C@@](O)(CCN(C)C)c1ccccc1	5.72	6.03	410	5.68	6.4	424	5.78	6.1	390	Activity (Mus musculus [10]): Non-toxic; Activity (Mus musculus [11]): Non-toxic; Activity (Mus musculus [12]): Non-toxic; Activity (Mus musculus [13]): Non-toxic; Activity (Mus musculus [14]): Non-toxic
NNC(=O)c1ccncc1 [ISONIAZID]										log10cfu [15]: 3.05 mg; log10cfu [16]: 1.75 mg; Activity [17]: 185 mg
CO[C@H]1/C=C/O[C@@]2(C)Oc3c(C)c(O)c4c(O)c(c(/C=N/N5CCN(C)CC5)c(O)c4c3C2=O)NC(=O)/C(C)=C\C=C\[C@H](C)[C@H](O)[C@@H](C)[C@@H](O)[C@@H](C)[C@H](OC(C)=O)[C@@H]1C [RIFAMPIN]										Activity [18]: 391 mg; log10cfu [19]: 1.89; log10cfu [20]: 4.72; log10cfu [21]: 4.05; Drug uptake (Plasma): < 0.001 µg/mL; Activity [22]: 466 mg
